Experimental data published in article PMC3076219 (European journal of immunology, 2009).

Columns and labels:
monocytes [1] = assay: Calcium mobilization in monocytes; assay type: cell-based, human; settings: ATP or WKYMVm first, then LL-37; Fig. 7D
Method in brief: (§1)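 Peripheral blood monocytes (kit-isolated from PBMC, CD14-checked) or THP-1 cells at 10^7/mL were loaded with 5 µM Indo-1-AM for 7 min at 37 °C, then held 10 min at RT and washed in cold PBS. Cells were run at 2×10^6/mL in KRP (PBS, 1.5 mM CaCl2, 1.5 mM MgSO4). After baseline they got a first stimulus, then a second. Flow cytometry used 351 nm excitation and the 405:485 nm ratio, gating live cells. Three independent experiments.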

neutrophils [2] = assay: Cross-desensitization of calcium mobilization of neutrophils; assay type: cell-based, human; settings: for cross-desensitization of response to fMLF by LL-37, CXCL7, CXCL1: data not shown
CXCR1 [3] = assay: CXCR1 surface expression on neutrophils, flow cytometry; assay type: cell-based, human; settings: 3h; for CXCR1 down-regulation at higher dose: 50 nM; for CXCR1 surface expression, chemokine treated: 1 nM, 5 nM, 10 nM (50 nM), Fig. 2E-G
Method in brief: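 Human blood neutrophils were isolated by dextran sedimentation and Ficoll (>95% CD16+) and held at 5×10^6/mL in RPMI 1640 with 1% FBS. They were treated 3h with a dose series (test peptide 1–10 µM; chemokines 1, 5, 10, 50 nM) or with 5 µM for 0.5–3h. Cells were blocked in 10% human serum and stained with anti-CXCR1-APC/anti-CXCR2-FITC or anti-P2X7-FITC, plus anti-CD16. Read-out was flow cytometry GMFI.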

CXCR2 [4] = assay: CXCR2 surface expression on monocytes; assay type: cell-based, human; settings: Supporting information Fig. 2
neutrophils [5] = assay: Calcium mobilization of neutrophils; assay type: cell-based, human; settings: ATP 5 µM; for [Ca2+]i time of decline to baseline: fMLF 100 nM, CXCL8 10 nM, Fig. 3A
CXCR2 [6] = assay: CXCR2 surface expression on neutrophils, flow cytometry; assay type: cell-based, human; settings: 3h; for CXCR2 surface expression, chemokine treated: 1 nM, 5 nM, 10 nM (50 nM), Fig. 2E-G
THP-1 cells = assay: Calcium mobilization in THP-1 cells; assay type: cell-based; settings: THP-1; Fig. 7C
Method in brief: as §1

monocytes [7] = assay: Migration of monocytes, 24-well Transwell; assay type: cell-based, human; settings: LL-37 5 µM, CXCL1 50 nM, WKYMVm 5 µM, ATP 50 µM, BzATP 50 µM; 90 min, 37°C; Fig. 7F
Method in brief: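 CFSE-labelled monocytes or THP-1 cells (5 µM, 5 min RT) at 2×10^6/mL in phenol-red-free RPMI 1640 with 1% FBS went in the Transwell upper chamber (3-µm pores). Stimuli in the lower chamber included CXCL1 50 nM, WKYMVm 5 µM and ATP/BzATP 50 µM. Cells were used with or without 20 min preincubation with 10 µM CXCR2 antagonist. Incubation at 37 °C lasted 90 min for monocytes and 2 h for THP-1. Lower-well cells were read at 495 nm against a standard curve, in quadruplicate.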

P2X7 = P2X7 receptor blockers; monocytes; ref [14]; cited from earlier work
CXCR1 [8] = assay: Calcium mobilization in HEK293/CXCR1 cells; assay type: cell-based, human; settings: Indo-1; Fig. 7A-B
Method in brief: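 CXCR1-transfected HEK293 cells were loaded with 5 µM Indo-1-AM in 5 µM pluronic F-127/PBS for 30 min at RT. They were washed in cold PBS, spun at 200 × g for 10 min at 4 °C and suspended in PBS with calcium and magnesium. Stimulation followed baseline recording. Flow cytometric [Ca2+]i was read as the 405:485 nm emission ratio with 351 nm excitation. Three independent experiments.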

CXCR2 [9] = settings: ref [33], [34]; cited from earlier work
CXCR1 [10] = assay: Confocal analysis of CXCR1 internalization in neutrophils; assay type: cell-based, human; settings: 37°C
Method in brief: (§2)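 Neutrophils came from citrated donor blood by dextran sedimentation and Ficoll gradient. […] Cells were fixed in 2% paraformaldehyde, permeabilised with saponin and blocked with human serum. Anti-CXCR1 or anti-CXCR2 mAb (4°C), then Alexa 488 anti-mouse IgG, DAPI mount, confocal imaging; three independent experiments.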

[11] = system: 125I-CXCL8 specific binding sites on neutrophils (CXCR1/2); assay: Competition with 125I-CXCL8 for binding to neutrophils; parameters: species or system human; settings: 1.25 nM 125I-CXCL8, 2h on ice, triplicate, dose-dependent, Fig. 5B
[12] = system: CXCR2 transfected HEK293 cells; assay: Secondary necrosis of CXCR2 transfected HEK293 cells; assay type: cell-based; settings: Supporting information Fig. 4
[13] = system: CXCR1 transfected HEK293 cells; assay: Secondary necrosis of CXCR1 transfected HEK293 cells; assay type: cell-based; settings: Supporting information Fig. 4
CXCR2 [14] = assay: Calcium mobilization in HEK293/CXCR2 cells; assay type: cell-based, human; settings: Indo-1; Fig. 7A-B
Method in brief: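 They were washed in cold PBS, pelleted at 200 × g for 10 min at 4 °C, and resuspended in PBS with Ca/Mg. […] [Ca2+]i was read as the 405:485 nm ratio by flow cytometry, gating on living cells.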

CXCR2 [15] = assay: Confocal analysis of CXCR2 internalization in neutrophils; assay type: cell-based, human; settings: 37°C
Method in brief: as §2

CXCR1 [16] = settings: ref [33], [34]; cited from earlier work
[17] = ATP 30 µM, 300 µM, 3000 µM, Fig. 2C
[18] = CXCL7 50 nM or CXCL1 50 nM, 60 min, data not shown
[19] = LL-37 5 µM or CXCL8 50 nM, 1 h, Fig. 8
[20] = fMLF 50 nM, 100 nM, 200 nM, Fig. 2A

Molecule: Nc1ncnc2c1ncn2[C@@H]1O[C@H](COP(=O)(O)OP(=O)(O)OP(=O)(O)O)[C@@H](O)[C@H]1O [ATP, reference compound]
- cross-block of LL-37 stimulated calcium mobilization in monocytes (monocytes [1]): neither ATP nor WKYMVm cross-block LL-37 stimulated calcium mobilization
- cross-desensitization of LL-37 response by ATP (neutrophils [2]; ATP first, then LL-37, Supporting information Fig. 3A-B): unable to block calcium mobilization stimulated by LL-37 in neutrophils
- CXCR1 surface expression (CXCR1 [3]; [17]): no down-regulation of either CXCR1 or CXCR2
- CXCR2 down-regulation on monocytes (CXCR2 [4]): but not ATP or BzATP, all down-regulate CXCR2
- [Ca2+]i time of decline to baseline (neutrophils [5]): ≤ 200 s
- calcium flux response in the absence of extracellular Ca2+ (neutrophils [5]; PBS without calcium and magnesium, LL-37 5 µM, WKYMVm 5 µM, Fig. 3C): only the WKYMVm peptide is capable of generating a calcium flux response
- CXCR2 surface expression (CXCR2 [6]; [17]): no down-regulation of either CXCR1 or CXCR2
- block of LL-37 induced calcium mobilization by ATP / BzATP (THP-1 cells): able to partially block
- stimulation of migration of monocytes (monocytes [7]): only LL-37 stimulated migration of monocytes

Molecule: Nc1ncnc2c1ncn2[C@@H]1O[C@H](COP(=O)(O)OP(=O)(O)OP(=O)(O)O)[C@@H](OC(=O)c2ccc(C(=O)c3ccccc3)cc2)[C@H]1O [BzATP]
- CXCR2 down-regulation on monocytes (CXCR2 [4]): but not ATP or BzATP, all down-regulate CXCR2
- block of LL-37 induced calcium mobilization by ATP / BzATP (THP-1 cells): not BzATP was able to partially block
- stimulation of migration of monocytes (monocytes [7]): only LL-37 stimulated migration of monocytes

Molecule: CN([C@@H](Cc1ccc(OS(=O)(=O)c2cccc3cnccc23)cc1)C(=O)N1CCN(c2ccccc2)CC1)S(=O)(=O)c1cccc2cnccc12 [KN62]
- block of LL-37-induced release of IL-1β (P2X7): did not completely block the release of IL-1β

Molecule: Nc1ncnc2c1ncn2[C@@H](C=O)O[C@@H](C=O)COP(=O)(O)OP(=O)(O)OP(=O)(O)O [oxATP]
- block of LL-37-induced release of IL-1β (P2X7): did not completely block the release of IL-1β

Molecule: CXCL1: recombinant human chemokine, predominantly CXCR2 specific
- calcium mobilization in CXCR1 transfected HEK293 cells (CXCR1 [8]): only CXCL8 gave a response
- affinity for CXCR2 (CXCR2 [9]): high affinity
- CXCR1 translocation (internalization) (CXCR1 [10]; [18]): caused only CXCR2 receptor translocation to the cytoplasm
- cross-desensitization of response to fMLF by LL-37, CXCL7, CXCL1 (neutrophils [2]): do not cross-sensitize fMLF stimulation
- CXCR1 down-regulation at higher dose (CXCR1 [3]): down-regulate CXCR1 at higher doses
- CXCR1 surface expression, chemokine treated (CXCR1 [3]): down-regulated CXCR2 but not CXCR1
- maximum competition of 125I-CXCL8 binding ([11]; 2×10^6 cells): around 50%
- displacement of 125I-CXCL8 [11]: partly displace
- generation of secondary necrotic cells, HEK293/CXCR2 [12]: not with CXCL1
- CXCR2 down-regulation on monocytes (CXCR2 [4]): down-regulate CXCR2
- generation of secondary necrotic cells, HEK293/CXCR1 [13]: not with CXCL1
- CXCR2 surface expression, chemokine treated (CXCR2 [6]): down-regulated CXCR2 but not CXCR1 in a limited dose-dependent manner
- calcium mobilization in CXCR2 transfected HEK293 cells (CXCR2 [14]): weak but similar patterns of calcium mobilization
- CXCR2 translocation (internalization) (CXCR2 [15]; [18]): caused only CXCR2 receptor translocation to the cytoplasm
- stimulation of migration of monocytes (monocytes [7]): only LL-37 stimulated migration of monocytes

Molecule: CXCL2: CXC chemokine
- affinity for CXCR2 (CXCR2 [9]): high affinity

Molecule: CXCL3: CXC chemokine
- affinity for CXCR2 (CXCR2 [9]): high affinity

Molecule: CXCL5: CXC chemokine
- affinity for CXCR2 (CXCR2 [9]): high affinity

Molecule: CXCL6: CXC chemokine
- affinity for CXCR2 (CXCR2 [9]): high affinity
- affinity for CXCR1 (CXCR1 [16]): high affinity

Molecule: CXCL8: recombinant human chemokine that binds both CXCR1/2
- calcium mobilization in CXCR1 transfected HEK293 cells (CXCR1 [8]): gave a response
- affinity for CXCR2 (CXCR2 [9]): high affinity
- CXCR1 translocation (internalization) (CXCR1 [10]; [19]): translocation of both CXCR1 and CXCR2 to the cytoplasm
- cross-desensitization of response to CXCL1 (neutrophils [2]; CXCL8 10 nM first, CXCL1 10 nM 160 s later, Fig. 4C): completely blocked
- cross-desensitization of response to CXCL7 (neutrophils [2]; CXCL8 10 nM first, CXCL7 10 nM 160 s later, Fig. 4B): completely blocked
- cross-desensitization of response to LL-37 (neutrophils [2]; CXCL8 10 nM first, LL-37 5 µM 160 s later, Fig. 4A): completely blocked
- cross-desensitization of response to fMLF (neutrophils [2]; CXCL8 10 nM first, fMLF 100 nM 160 s later, Fig. 4D): failed to cross-sensitize fMLF stimulation
- CXCR1 surface expression, chemokine treated (CXCR1 [3]): significantly down-regulated both CXCR1 and CXCR2
- affinity for CXCR1 (CXCR1 [16]): high affinity
- CXCR2 down-regulation on monocytes (CXCR2 [4]): down-regulate CXCR2
- [Ca2+]i time of decline to baseline (neutrophils [5]): less than 100 s
- CXCR2 surface expression, chemokine treated (CXCR2 [6]): significantly down-regulated both CXCR1 and CXCR2
- calcium mobilization in CXCR2 transfected HEK293 cells (CXCR2 [14]): weak but similar patterns of calcium mobilization
- CXCR2 translocation (internalization) (CXCR2 [15]; [19]): translocation of both CXCR1 and CXCR2 to the cytoplasm

Molecule: fMLF [reference compound]
- CXCR1 surface expression (CXCR1 [3]; [20]): caused down-regulation of both CXCR2 and CXCR1 expression with similar kinetics
- [Ca2+]i time of decline to baseline (neutrophils [5]): ≤ 200 s
- CXCR2 surface expression (CXCR2 [6]; [20]): caused down-regulation of both CXCR2 and CXCR1 expression with similar kinetics

B1: CXCL7: recombinant human chemokine, rather CXCR2 specific (protein, UniProt P02775 59-128, looked up)
Neutrophil-activating peptide …: AELRCMCIKTTSGIHPKNIQSLEVIGKGTHCNQVEVIATLKDGRKICLDPDAPRIKKIVQKKLAGDESAD
modifications: Neutrophil-activating peptide 2
- affinity for CXCR2 (CXCR2 [9]): high affinity
- CXCR1 translocation (internalization) (CXCR1 [10]; [18]): caused only CXCR2 receptor translocation to the cytoplasm
- cross-desensitization of response to fMLF by LL-37, CXCL7, CXCL1 (neutrophils [2]): do not cross-sensitize fMLF stimulation
- CXCR1 down-regulation at higher dose (CXCR1 [3]): down-regulate CXCR1 at higher doses
- CXCR1 surface expression, chemokine treated (CXCR1 [3]): less discriminatory towards CXCR2 compared to LL-37
- CXCR2 translocation (internalization) (CXCR2 [15]; [18]): caused only CXCR2 receptor translocation to the cytoplasm
